Measured values published in the M2OR odorant receptor database.

Legend:
Conditions in all cases: stereoisomer not certain
OR52N4 (Homo sapiens) = molecular target: T1, OR52N4 (Homo sapiens) (UniProt Q8NGI2)
T1 sequence (whole entry): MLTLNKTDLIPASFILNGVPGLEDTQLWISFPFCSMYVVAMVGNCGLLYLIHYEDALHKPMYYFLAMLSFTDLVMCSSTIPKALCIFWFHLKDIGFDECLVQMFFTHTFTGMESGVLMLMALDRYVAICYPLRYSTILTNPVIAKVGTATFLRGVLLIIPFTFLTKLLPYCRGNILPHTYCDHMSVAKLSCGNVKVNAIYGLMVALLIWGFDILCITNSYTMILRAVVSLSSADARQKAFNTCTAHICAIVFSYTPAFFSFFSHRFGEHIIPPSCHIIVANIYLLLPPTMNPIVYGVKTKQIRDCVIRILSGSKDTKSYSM
Summary of the method: (§1)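 Transient luciferase assays in mammalian cell lines were common, though methods varied by source. The values come from published papers and their supplementary material, with extra details from the original authors when needed. Responsive refers to a measured signal the original authors judged statistically different from baseline, and non-responsive (inactive) to the remainder.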

OR52N5 (Homo sapiens) = molecular target: T2, OR52N5 (Homo sapiens) (UniProt Q8NH56)
T2 sequence (whole entry): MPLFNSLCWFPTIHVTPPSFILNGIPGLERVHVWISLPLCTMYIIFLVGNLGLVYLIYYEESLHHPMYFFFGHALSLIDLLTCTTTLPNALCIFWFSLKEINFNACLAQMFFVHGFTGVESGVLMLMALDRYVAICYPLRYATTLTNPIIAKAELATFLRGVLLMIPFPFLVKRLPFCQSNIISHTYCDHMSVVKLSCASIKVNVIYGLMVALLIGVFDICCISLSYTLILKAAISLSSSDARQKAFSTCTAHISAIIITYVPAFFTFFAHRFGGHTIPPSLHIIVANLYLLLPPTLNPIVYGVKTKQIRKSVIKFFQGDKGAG
Summary of the method: as §1

OR52R1 (Homo sapiens) = molecular target: T3, OR52R1 (Homo sapiens) (UniProt Q8NGF1)
T3 sequence (whole entry): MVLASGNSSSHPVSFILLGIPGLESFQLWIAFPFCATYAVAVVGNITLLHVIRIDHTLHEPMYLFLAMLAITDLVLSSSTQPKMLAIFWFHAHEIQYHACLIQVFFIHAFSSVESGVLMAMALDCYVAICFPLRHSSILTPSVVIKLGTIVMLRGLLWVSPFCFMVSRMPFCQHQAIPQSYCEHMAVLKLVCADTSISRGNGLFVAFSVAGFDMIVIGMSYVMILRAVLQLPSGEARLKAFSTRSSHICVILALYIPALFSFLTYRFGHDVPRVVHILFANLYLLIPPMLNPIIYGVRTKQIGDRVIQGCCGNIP
Summary of the method: as §1

OR52W1 (Homo sapiens) = molecular target: T4, OR52W1 (Homo sapiens) (UniProt Q6IF63)
T4 sequence (whole entry): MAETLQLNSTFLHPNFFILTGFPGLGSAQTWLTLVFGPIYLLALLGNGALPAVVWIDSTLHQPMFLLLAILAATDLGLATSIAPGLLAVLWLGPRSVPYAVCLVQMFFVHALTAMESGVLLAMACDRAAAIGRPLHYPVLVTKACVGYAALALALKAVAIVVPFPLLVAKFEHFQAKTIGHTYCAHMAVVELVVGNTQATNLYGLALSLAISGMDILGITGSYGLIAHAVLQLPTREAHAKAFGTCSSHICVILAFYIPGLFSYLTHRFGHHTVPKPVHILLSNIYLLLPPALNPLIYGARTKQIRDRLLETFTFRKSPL
Summary of the method: as §1

OR52Z1P (Homo sapiens) = OR52Z1P (Homo sapiens) (UniProt P0C646)
Chain of OR52Z1P (Homo sapiens) (P0C646 whole entry): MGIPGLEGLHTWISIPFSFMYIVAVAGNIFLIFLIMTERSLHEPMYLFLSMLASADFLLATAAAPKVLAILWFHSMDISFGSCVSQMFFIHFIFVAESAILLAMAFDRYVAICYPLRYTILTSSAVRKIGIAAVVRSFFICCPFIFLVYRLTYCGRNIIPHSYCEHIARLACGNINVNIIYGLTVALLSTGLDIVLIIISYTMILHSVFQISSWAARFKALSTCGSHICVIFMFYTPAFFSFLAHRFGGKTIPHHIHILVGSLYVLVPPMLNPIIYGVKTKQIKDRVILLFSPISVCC
Summary of the method: as §1

OR56A1 (Homo sapiens) = molecular target: T5, OR56A1 (Homo sapiens) (UniProt Q8NGH5)
T5 sequence (whole entry): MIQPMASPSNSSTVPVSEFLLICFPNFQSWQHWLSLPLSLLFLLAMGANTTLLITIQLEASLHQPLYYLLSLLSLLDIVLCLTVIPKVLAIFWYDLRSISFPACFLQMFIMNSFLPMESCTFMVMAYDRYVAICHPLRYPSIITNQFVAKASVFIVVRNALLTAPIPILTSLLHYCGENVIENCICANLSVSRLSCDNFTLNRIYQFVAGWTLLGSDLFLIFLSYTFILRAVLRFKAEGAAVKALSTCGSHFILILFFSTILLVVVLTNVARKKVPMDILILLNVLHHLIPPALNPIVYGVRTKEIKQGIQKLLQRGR
Summary of the method: as §1

OR56A3 (Homo sapiens) = molecular target: T6, OR56A3 (Homo sapiens) (UniProt Q8NH54)
T6 sequence (whole entry): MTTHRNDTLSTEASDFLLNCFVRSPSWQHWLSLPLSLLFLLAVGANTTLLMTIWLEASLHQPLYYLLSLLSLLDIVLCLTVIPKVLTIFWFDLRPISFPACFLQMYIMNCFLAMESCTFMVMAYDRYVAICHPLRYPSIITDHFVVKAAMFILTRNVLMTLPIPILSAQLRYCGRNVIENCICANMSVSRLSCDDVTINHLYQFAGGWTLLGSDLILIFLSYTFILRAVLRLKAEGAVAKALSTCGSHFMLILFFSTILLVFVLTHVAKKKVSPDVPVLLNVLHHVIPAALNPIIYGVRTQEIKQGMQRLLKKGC
Summary of the method: as §1

OR56A4 (Homo sapiens) = molecular target: T7, OR56A4 (Homo sapiens) (UniProt Q8NGH8)
T7 sequence (whole entry): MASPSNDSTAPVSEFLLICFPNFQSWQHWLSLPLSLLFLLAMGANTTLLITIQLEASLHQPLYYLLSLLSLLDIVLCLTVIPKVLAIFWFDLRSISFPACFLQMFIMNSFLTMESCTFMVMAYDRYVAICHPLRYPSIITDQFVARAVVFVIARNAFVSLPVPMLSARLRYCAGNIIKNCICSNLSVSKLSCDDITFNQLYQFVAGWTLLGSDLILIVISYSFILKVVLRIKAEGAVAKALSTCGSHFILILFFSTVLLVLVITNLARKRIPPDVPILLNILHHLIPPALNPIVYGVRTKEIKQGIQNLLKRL
Summary of the method: as §1

OR56A5 (Homo sapiens) = molecular target: T8, OR56A5 (Homo sapiens) (UniProt P0C7T3)
T8 sequence (whole entry): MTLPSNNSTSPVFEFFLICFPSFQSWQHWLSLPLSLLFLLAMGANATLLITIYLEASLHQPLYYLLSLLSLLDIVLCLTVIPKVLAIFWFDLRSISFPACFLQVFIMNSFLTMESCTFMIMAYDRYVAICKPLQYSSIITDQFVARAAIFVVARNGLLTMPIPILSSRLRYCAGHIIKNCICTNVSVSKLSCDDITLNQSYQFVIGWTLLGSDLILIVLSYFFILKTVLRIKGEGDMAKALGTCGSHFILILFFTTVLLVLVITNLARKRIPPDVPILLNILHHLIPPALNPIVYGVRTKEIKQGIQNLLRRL
Summary of the method: as §1

OR56B1 (Homo sapiens) = molecular target: T9, OR56B1 (Homo sapiens) (UniProt Q8NGI3)
T9 sequence (whole entry): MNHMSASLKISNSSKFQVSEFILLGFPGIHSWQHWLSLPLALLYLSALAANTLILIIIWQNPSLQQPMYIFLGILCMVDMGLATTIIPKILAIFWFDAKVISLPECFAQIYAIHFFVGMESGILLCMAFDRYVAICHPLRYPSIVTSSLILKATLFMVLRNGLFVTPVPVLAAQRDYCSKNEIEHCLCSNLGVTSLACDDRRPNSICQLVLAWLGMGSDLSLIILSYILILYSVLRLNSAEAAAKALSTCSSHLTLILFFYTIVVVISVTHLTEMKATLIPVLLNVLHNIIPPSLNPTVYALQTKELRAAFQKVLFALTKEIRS
Summary of the method: as §1

OR56B4 (Homo sapiens) = molecular target: T10, OR56B4 (Homo sapiens) (UniProt Q8NH76)
T10 sequence (whole entry): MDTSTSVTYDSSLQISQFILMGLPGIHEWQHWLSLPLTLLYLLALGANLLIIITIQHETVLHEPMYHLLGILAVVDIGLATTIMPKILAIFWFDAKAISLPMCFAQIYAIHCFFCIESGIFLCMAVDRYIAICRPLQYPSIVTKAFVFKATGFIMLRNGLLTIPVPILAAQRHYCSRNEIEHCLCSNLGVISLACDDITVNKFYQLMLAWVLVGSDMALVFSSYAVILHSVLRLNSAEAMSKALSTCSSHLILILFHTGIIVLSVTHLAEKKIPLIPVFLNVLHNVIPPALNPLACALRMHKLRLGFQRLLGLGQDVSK
Summary of the method: as §1

OR5A1 (Homo sapiens) = molecular target: T11, OR5A1 (Homo sapiens) (UniProt Q8NGJ0)
T11 sequence (whole entry): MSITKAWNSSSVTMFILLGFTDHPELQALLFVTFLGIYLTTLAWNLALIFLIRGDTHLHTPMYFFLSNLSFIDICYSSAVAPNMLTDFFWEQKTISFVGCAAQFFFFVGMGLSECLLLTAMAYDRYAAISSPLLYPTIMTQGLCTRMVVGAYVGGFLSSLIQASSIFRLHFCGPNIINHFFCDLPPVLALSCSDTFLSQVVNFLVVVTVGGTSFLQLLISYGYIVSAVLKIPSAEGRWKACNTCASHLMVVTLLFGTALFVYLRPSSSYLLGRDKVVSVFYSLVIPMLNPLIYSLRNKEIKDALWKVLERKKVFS
Summary of the method: as §1

OR5A2 (Homo sapiens) = molecular target: T12, OR5A2 (Homo sapiens) (UniProt Q8NGI9)
T12 sequence (whole entry): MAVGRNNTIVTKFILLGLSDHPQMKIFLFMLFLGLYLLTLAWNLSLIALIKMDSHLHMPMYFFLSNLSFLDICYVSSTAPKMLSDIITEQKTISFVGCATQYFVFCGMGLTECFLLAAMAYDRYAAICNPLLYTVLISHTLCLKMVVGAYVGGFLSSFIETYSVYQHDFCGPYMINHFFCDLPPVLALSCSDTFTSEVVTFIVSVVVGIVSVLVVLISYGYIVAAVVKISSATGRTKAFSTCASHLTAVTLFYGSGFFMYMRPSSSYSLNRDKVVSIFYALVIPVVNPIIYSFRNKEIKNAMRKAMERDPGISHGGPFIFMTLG
Summary of the method: as §1

OR5AC1 (Homo sapiens) = OR5AC1 (Homo sapiens) (UniProt P0C628)
Chain of OR5AC1 (Homo sapiens) (P0C628 whole entry): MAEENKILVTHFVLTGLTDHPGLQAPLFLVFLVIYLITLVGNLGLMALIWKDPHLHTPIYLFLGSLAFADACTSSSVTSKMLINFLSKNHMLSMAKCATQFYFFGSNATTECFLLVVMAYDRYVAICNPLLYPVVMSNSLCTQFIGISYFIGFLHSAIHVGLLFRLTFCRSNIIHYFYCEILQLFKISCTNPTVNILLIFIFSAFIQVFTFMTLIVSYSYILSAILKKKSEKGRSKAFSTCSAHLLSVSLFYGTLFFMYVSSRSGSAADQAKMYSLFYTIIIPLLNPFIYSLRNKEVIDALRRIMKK
Summary of the method: as §1

OR5AC2 (Homo sapiens) = molecular target: T13, OR5AC2 (Homo sapiens) (UniProt Q9NZP5)
T13 sequence (whole entry): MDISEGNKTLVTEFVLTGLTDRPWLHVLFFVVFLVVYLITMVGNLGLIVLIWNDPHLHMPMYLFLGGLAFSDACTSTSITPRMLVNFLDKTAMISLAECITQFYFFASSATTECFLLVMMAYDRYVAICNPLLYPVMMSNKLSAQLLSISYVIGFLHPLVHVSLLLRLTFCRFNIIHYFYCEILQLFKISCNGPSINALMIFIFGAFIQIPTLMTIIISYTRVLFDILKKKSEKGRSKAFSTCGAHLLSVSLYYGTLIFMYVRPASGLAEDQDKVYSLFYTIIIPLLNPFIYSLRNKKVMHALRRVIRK
Summary of the method: as §1

OR5AK2 (Homo sapiens) = molecular target: T14, OR5AK2 (Homo sapiens) (UniProt Q8NH90)
T14 sequence (whole entry): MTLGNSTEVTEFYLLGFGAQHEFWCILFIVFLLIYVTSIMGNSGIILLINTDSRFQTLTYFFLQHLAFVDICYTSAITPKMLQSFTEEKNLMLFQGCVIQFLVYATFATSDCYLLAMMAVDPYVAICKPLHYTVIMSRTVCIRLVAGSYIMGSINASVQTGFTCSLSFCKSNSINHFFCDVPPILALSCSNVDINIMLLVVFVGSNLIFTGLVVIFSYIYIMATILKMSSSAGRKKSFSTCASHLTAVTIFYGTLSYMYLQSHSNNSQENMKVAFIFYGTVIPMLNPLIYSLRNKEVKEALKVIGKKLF
Summary of the method: as §1

OR5AL1 (Homo sapiens) = OR5AL1 (Homo sapiens) (UniProt P0C617)
Chain of OR5AL1 (Homo sapiens) (P0C617 whole entry): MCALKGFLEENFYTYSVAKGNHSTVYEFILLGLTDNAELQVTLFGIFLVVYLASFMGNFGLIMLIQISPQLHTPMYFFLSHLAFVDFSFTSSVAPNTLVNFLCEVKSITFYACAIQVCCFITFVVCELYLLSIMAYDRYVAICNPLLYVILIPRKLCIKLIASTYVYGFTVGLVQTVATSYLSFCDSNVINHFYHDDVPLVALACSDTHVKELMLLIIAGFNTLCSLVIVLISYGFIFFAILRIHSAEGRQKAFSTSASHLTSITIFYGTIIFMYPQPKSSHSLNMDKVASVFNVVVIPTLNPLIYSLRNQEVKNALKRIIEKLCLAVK
Summary of the method: as §1

OR5AN1 (Homo sapiens) = molecular target: T15, OR5AN1 (Homo sapiens) (UniProt Q8NGI8)
T15 sequence (whole entry): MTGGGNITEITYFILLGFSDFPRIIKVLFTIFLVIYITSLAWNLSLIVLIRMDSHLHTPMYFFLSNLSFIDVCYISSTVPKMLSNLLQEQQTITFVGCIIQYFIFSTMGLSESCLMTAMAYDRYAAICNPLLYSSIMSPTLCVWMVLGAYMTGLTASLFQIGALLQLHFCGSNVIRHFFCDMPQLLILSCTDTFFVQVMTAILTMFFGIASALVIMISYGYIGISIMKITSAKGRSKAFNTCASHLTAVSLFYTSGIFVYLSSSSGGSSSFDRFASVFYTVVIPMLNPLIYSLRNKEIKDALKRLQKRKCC
Summary of the method: as §1

OR5AP2 (Homo sapiens) = molecular target: T16, OR5AP2 (Homo sapiens) (UniProt Q8NGF4)
T16 sequence (whole entry): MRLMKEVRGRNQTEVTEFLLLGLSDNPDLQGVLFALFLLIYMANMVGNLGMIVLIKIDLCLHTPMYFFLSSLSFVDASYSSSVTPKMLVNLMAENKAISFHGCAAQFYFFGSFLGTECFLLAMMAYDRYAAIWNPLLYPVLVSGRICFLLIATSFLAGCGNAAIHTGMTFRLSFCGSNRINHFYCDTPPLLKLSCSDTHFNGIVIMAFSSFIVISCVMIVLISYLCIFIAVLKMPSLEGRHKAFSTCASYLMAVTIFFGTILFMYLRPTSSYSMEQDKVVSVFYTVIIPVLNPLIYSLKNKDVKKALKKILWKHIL
Summary of the method: as §1

Measured: odorant receptor agonist call

CC1CCCCCCCCCCCCC(=O)C1 (centres undefined)
active: OR5AN1 (Homo sapiens)
inactive: all other assays above
